Data on seven compounds can be found in paper PMC2848690 (Journal of medicinal chemistry, 2010).

Bounds are passed on as bounds.

Series [1] concerns the target recombinant wild type human BCA2 (Homo sapiens, UniProt Q9Y4L5). Put plainly: Recombinant BCA2 autoubiquitination assay. The following applies: 50 μM compound, 30 min preincubation. The series is classed as biochemical. A digest of the protocol:
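Test compound stocks (10 mM in DMSO) were diluted in reaction buffer and preincubated with 10 ng recombinant His-BCA2 (final 5 or 50 μM) for 30 min at room temperature. ATP (20 mM stock), ubiquitin (1 μg), rabbit E1 (20 ng) and human UbcH5b (20 ng) were added in Tris-HCl pH 8.0/DTT/MgCl2 buffer. Reactions ran 1 h at 30 °C, then SDS-PAGE and anti-ubiquitin immunoblot.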

The conditions of series [2]: cited from earlier work.
The subject of series [3] is MCF-7 cells. Put plainly: Zinc chloride rescue of growth inhibition, MTT assay in MCF-7. The series is classed as cell-based, human. The following applies: for Growth inhibitory activity in presence of zinc chloride: compound at its IC50, ZnCl2 600 nM to 75 μM, 5 days, MCF-7.
Series [4] deals with MCF-7 cells. Put plainly: MTT proliferation assay, MCF-7. The settings on record: for Mean IC50 ±SD in MCF-7: MTT assay, 72 hour drug exposure (footnote a), BCA2 +ve, ER +ve, three independent experiments; for IC100 (100% growth inhibitory concentration) in MCF-7: delineated from MTT growth curves. The series is classed as cell-based, human. In a few lines: (§1)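 Exponentially growing cells were kept in RPMI 1640 with 10% heat-inactivated FBS at 37 °C and 5% CO2. They were dosed with test compound from 0.00001 to 10 μM and read by MTT. Each compound was tested in triplicate. Active compounds had three independent experiments, reported as mean ± SD. IC50 and IC100 were read from growth curves.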

Series [5] concerns the target BCA2 (Homo sapiens, UniProt Q9Y4L5). Put plainly: Endogenous BCA2 protein stability in MCF-7 cells. The following applies: 16 hrs exposure at IC100 concentration, compound alone. It counts as cell-based. In a few lines: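 MCF-7 cells (1×10^6) were seeded and grown overnight, then exposed for 16 h to test compound alone, or with cycloheximide (100 μM) and/or a proteasome inhibitor (10 μM). DMSO vehicle controls ran for 16 h. Whole-cell lysates were immunoblotted with in-house anti-BCA2 antibodies, using beta-actin as the loading control.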

The target in series [6] is T1, ALDH1 (Homo sapiens, UniProt P00352).
T1 sequence (P00352 2-501 limits assumed): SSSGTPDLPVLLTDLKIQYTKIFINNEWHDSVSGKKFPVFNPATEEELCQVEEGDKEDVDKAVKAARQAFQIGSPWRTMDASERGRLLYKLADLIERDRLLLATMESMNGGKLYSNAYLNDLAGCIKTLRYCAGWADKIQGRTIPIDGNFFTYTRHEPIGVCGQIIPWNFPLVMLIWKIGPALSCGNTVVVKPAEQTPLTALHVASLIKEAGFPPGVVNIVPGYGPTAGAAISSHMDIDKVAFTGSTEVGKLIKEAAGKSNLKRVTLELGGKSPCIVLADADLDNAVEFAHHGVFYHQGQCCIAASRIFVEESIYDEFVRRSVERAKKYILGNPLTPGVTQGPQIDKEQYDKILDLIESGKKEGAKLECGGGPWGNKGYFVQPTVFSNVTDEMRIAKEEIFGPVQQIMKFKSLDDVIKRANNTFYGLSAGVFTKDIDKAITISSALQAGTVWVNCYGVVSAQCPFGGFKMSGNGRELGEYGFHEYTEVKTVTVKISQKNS
Description: ALDH1 inhibition in K562 cells. The series is classed as cell-based. The settings on record: for ALDH-inhibitory activity (in words): K562 cells, 15 μM.

Series [7] deals with BCA2 low/− cells (MDA-MB-231 or MCF10A). Put plainly: MTT assay, BCA2 low/negative cells as a group. It counts as cell-based, human. The settings on record: active if IC50 <10 μM. A digest of the protocol: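 MDA-MB-231 (BCA2 low/−, ER −) was grown in RPMI 1640 with 10% heat-inactivated FBS, and normal MCF10A mammary epithelial cells in MEGM, both at 37 °C and 5% CO2. Exponentially growing cells received test compound at 0.00001–10 μM for 72 h, followed by MTT read-out. IC50 values came from growth curves, with triplicate wells and three independent experiments (mean ± SD).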

Series [8] has as its system T47D cells. Description: MTT proliferation assay, T47D. The following applies: 72 hour drug exposure (footnote a), BCA2 +ve, ER +ve. It counts as cell-based, human. In a few lines: as §1
Series [9] deals with BCA2+ cells (MCF-7, T47D, MDA-MB-231/ER). Put plainly: MTT assay, BCA2-positive breast cancer cell lines as a group. It counts as cell-based, human. The following applies: active if IC50 <10 μM. A digest of the protocol: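 MCF-7, T47D and MDA-MB-231/ER (a stable ERα-transfected, G418-selected clone of MDA-MB-231 kept in 1mg/mL G418) were grown in RPMI 1640 with 10% heat-inactivated FBS at 37 °C and 5% CO2. Exponentially growing cells were exposed to test compound at 0.00001–10 μM for 72 h, and growth was read by MTT. IC50 values came from growth curves, with triplicate wells and three independent experiments (mean ± SD).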

For series [10], the system named is MDA-MB-231 cells. Put plainly: MTT proliferation assay, MDA-MB-231. It counts as cell-based. The settings on record: Homo sapiens, MDA-MB-231, 72 h, read-out: Mean IC50 ±SD in MDA-MB-231. A digest of the protocol:
as §1

recombinant wild type human BCA2, sequence (Q9Y4L5 whole entry): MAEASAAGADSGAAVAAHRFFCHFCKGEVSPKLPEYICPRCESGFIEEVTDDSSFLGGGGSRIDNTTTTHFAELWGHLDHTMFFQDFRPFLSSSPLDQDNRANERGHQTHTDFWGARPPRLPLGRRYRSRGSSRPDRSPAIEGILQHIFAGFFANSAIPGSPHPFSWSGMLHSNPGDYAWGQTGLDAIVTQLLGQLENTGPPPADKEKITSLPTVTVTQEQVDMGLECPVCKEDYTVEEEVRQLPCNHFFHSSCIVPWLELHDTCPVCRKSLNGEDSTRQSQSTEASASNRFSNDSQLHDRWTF
BCA2, sequence (Q9Y4L5 whole entry): as above

Regarding `CCN(CC)C(=S)SSC(=S)N(CC)CC` [Compound 1, bis(diethylaminothiocarbonyl)-disulfide, reference compound], the “Inhibition of autoubiquitination of recombinant BCA2” value (“Inhibition” for short) in series [1] was “abolish the autoubiquitination activity”. Besides, the Oral bioavailability in series [2] was over 80%. Also, the “Growth inhibitory activity in presence of zinc chloride” value (“Growth inhibitory activity in presence” for short) in [3] is listed as “completely abolished”.

In the case of `[Cl-].[Cl-].[Zn+2]` [Zinc chloride, zinc (II) chloride], the “Effect on the growth of MCF-7 cells” value in series [3] (zinc chloride alone) was “no effect”.

As for `CCCCCCSSC(=S)N(CC)CC` [Compound 5d, Hexyl diethylcarbamo(dithioperoxo)thioate], in series [1], the “Inhibition” value is reported as “abolish the autoubiquitination activity”. Besides, in series [4], the “Mean IC50 ±SD in MCF-7” value is reported as “submicromolar” and the “IC100 (100% growth inhibitory concentration) in MCF-7” value was 1 µM. Besides, in series [5], the “BCA2 protein levels in MCF-7 cells” value is given as “marked reduction”. The “ALDH-inhibitory activity (in words)” value in series [6] is “lack ALDH-inhibitory activity”. Also, the “Activity in BCA2 low/− cells” value in series [7] was “inactive”. The “Mean IC50 ±SD in T47D” value in series [8] is given as “submicromolar”. Moreover, in [3], the “Growth inhibitory activity in presence” value is “completely abolished”. Further, the “Activity in BCA2+ cells” value in [9] is given as “active”.

As to `C1CN(SSN2CCOCC2)CCO1` [Compound 4, 4,4′-dithiodimorpholine], the “Activity in BCA2 low/− cells” value in [7] was “inactive”. The “Activity in BCA2+ cells” value in series [9] was “inactive”.

`S=C(SSC(=S)N1CCCCC1)N1CCCCC1` [Compound 3a, Bis(piperidinylthiocarbonyl)disulfide]: the “Inhibition” value in [1] was “abolish the autoubiquitination activity”. Besides, in series [4], the “Mean IC50 ±SD in MCF-7” value was “submicromolar” and the “IC100 (100% growth inhibitory concentration) in MCF-7” value is 0.25 µM. Further, the “BCA2 protein levels in MCF-7 cells” value in series [5] is given as “marked reduction”. Moreover, the “Mean IC50 ±SD in T47D” value in [8] is on record as “submicromolar”. In [3], the “Growth inhibitory activity in presence” value is “completely abolished”.

Regarding `CCN(CC)C(=S)SSCCO` [Compound 5f, 2-Hydroxyethyl diethylcarbamo(dithioperoxo)thioate], in [1], the “Inhibition” value was “abolish the autoubiquitination activity”. Also, in series [10], the IC50 was over 10 µM. Besides, the “Mean IC50 ±SD in MCF-7” value in series [4] is listed as “submicromolar”. Moreover, the “ALDH-inhibitory activity (in words)” value in [6] is on record as “lack ALDH-inhibitory activity”. The “ALDH+ K562 cells (%)” value in [6] (compound 15 μM, 45 min at 37 °C) is on record as 36.9 ± 3.15%. The “Activity in BCA2 low/− cells” value in [7] is “inactive”. Besides, in series [8], the “Mean IC50 ±SD in T47D” value is listed as “submicromolar”. For the same compound, the “Activity in BCA2+ cells” value in series [9] is reported as “active”.

Regarding `S=C(SSC(=S)N1CCCC1)N1CCCC1` [Compound 3c, Bis(pyrrolidinylthiocarbonyl)disulfide], the “Inhibition” value in series [1] is recorded as “abolish the autoubiquitination activity”. The “Mean IC50 ±SD in MCF-7” value in [4] is “submicromolar”. The “Mean IC50 ±SD in T47D” value in series [8] is “submicromolar”.
